Assay results gathered from unrelated publications.
Compare with care: the assays were run in different laboratories.
Sample: plasma

With `COc1ccc2c(c1)CN(C(=O)CCN1CCC(Cc3ccccc3)CC1)CC[S@@+]2[O-]` the AUC(0-inf) was 250 ng·h/mL (male human; intravenous; 0.05 mg/kg; healthy volunteers).
With `O=C(COc1ccc(Cl)cc1)NC12CC(c3nnc([C@H]4C[C@@H](OC(F)(F)F)C4)o3)(C1)C2` the AUC was 36.5 µM·h (human; oral; 45 mg; multiple doses, once daily, steady state, healthy volunteers).
The AUC(0-inf) of `C=CC(=O)NC1CCN(c2ncc3ncnc(Nc4ccc(Oc5ccc6c(c5)ncn6C)c(C)c4)c3n2)CC1` is reported as 14.2 µM·h (male human; oral; 60 mg; single dose, healthy volunteers).
`OC[C@H]1O[C@@H](c2cc(Cc3ccc(C4CC4)cc3)c(Cl)c3c2CCO3)[C@H](O)[C@@H](O)[C@@H]1O` gave an AUC(0-inf) of 33.3 ng·h/mL (human; oral; 0.3 mg; single dose, fasted).
For `N#Cc1cccc(-c2ccc3ncc(-c4cc(F)cc(F)c4)c(N4CCC(N)CC4)c3c2)c1O`, the AUC was 2360 ng·h/mL (male human; oral; 20 mg; single dose).
`COc1ccc(F)cc1C(=O)NCc1ccc(-c2nn([C@@H](C)C(F)(F)F)c(N)c2C(N)=O)cc1` has an AUC(0-inf) of 85100 ng·h/mL (human; oral; 200 mg; single dose, fasted, healthy volunteers).
The AUC of `CC(C)c1nc(N(C)S(C)(=O)=O)nc(-c2ccc(F)cc2)c1/C=C/[C@@H](O)C[C@@H](O)CC(=O)O` is reported as 60.3 ng·h/mL (human; oral; 10 mg).
The AUC(0-inf) of `CC(=O)N(C)[C@H]1CCN(C(=O)c2cnc3c(c2)C[C@](C)(c2ccc(F)cc2)N3)C1` is reported as 2.22 µM·h (male human; oral; 15 mg; multiple doses, once daily).
`CC(C)n1c(C2CCNCC2)nc2c([N+](=O)[O-])c(Br)c(Br)cc21` gave an AUC(0-t) of 288 ng·h/mL (human; oral; 75 mg; patients).
`COc1ccc(-c2c(Nc3ccccn3)[nH]c3c(C4=CCCCC4)c(-c4ccccc4)nn3c2=O)cc1` gave an AUC(0-t) of 93600 ng·h/mL (human; oral; 150 mg once daily; multiple doses, steady state, patients).
